Data on four molecules can be found in ChEMBL document CHEMBL4354819, “Discovery of Novel Small Molecule Dual Inhibitors Targeting Toll-Like Receptors 7 and 8” (J Med Chem, 2019).

In one data set the target is T1, Toll-like receptor 7 (Homo sapiens, UniProt Q9NYK1).
T1 sequence (Q9NYK1 whole entry): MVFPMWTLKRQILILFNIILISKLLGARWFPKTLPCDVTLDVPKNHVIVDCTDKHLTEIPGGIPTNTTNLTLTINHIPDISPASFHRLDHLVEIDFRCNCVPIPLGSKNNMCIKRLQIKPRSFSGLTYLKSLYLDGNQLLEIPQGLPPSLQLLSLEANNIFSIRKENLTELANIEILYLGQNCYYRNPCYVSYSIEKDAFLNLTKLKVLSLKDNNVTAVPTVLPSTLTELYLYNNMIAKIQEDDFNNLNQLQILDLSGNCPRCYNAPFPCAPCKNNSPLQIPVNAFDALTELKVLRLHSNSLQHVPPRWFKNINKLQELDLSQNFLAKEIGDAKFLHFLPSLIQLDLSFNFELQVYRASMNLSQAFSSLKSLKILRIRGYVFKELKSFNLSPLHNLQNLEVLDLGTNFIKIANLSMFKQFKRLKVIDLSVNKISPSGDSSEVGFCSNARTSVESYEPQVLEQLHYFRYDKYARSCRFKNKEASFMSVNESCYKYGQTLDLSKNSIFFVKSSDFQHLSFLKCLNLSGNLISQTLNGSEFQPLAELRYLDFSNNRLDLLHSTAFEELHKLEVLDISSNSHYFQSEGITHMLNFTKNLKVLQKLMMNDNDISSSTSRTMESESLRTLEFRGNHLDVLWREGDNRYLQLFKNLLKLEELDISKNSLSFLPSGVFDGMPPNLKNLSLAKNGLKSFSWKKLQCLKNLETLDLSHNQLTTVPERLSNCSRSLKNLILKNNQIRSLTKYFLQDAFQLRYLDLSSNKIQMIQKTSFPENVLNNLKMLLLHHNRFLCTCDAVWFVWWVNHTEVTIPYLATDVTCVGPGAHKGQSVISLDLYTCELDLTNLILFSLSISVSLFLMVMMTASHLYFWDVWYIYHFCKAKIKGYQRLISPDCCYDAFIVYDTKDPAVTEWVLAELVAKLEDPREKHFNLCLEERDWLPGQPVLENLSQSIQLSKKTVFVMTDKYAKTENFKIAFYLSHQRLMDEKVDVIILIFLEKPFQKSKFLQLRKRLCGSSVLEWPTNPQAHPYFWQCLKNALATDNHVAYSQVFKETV
Briefly: Inhibition of human TLR7 expressed in HEK293 cells assessed as reduction in R848-induced NFkappaB production incubated for 16 hrs by quanti-blue SEAP assay. Type of data set: cell-based. The method, boiled down: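 HEK 293-Blue cells stably expressing hTLR7 or hTLR8 with an inducible SEAP reporter were incubated 16 h with compound under 1 µg/mL R848 stimulation. SEAP was read at 620 nm. Data were normalized to the R848 control, and IC50 was taken from concentration-response curves. […] Mean ± s.d., n = 3 independent experiments.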

The subject of the next data set is RAW264.7. Briefly: Cytotoxicity against mouse RAW264.7 cells transfected with human TLR7/8 assessed as reduction in cell viability at 0.5 to 20 uM incubated for 16 hrs by WST-1 assay. Type of data set: cell-based. The conditions noted are these: raw264.7, 16 h.
The target of data set [1] is T2, Toll-like receptor 8 (Homo sapiens) (UniProt Q9NR97).
T2 sequence (whole entry): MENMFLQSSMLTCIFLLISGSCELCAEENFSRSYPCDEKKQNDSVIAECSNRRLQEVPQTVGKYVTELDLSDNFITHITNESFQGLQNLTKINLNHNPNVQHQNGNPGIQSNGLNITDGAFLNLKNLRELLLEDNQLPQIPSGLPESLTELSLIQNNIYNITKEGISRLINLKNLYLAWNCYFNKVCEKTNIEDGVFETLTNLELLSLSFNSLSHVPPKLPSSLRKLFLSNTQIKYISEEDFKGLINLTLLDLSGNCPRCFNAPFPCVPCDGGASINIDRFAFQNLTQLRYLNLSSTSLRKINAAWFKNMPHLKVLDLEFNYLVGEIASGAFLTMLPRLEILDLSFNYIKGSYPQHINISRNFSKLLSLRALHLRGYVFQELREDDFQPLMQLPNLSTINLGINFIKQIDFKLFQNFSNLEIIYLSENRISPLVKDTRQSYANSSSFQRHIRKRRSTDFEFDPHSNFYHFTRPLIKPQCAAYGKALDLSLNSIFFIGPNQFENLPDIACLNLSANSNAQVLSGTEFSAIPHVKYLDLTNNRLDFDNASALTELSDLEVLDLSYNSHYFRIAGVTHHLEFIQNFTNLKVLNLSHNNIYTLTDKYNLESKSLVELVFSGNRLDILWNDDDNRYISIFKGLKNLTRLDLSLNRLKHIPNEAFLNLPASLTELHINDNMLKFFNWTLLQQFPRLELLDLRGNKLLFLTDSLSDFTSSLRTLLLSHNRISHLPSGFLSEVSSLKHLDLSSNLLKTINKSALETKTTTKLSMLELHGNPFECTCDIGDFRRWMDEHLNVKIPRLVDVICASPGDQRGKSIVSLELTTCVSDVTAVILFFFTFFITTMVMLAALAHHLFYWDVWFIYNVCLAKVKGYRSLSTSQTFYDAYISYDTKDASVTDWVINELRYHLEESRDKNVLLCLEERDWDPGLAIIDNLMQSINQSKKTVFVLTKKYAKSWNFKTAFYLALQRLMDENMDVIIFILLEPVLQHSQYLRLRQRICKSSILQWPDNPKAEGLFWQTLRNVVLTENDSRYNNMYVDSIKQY
Put plainly: Inhibition of human TLR8 expressed in HEK293 cells assessed as reduction in ssRNA-induced NFkappaB production at 5 uM incubated for 16 hrs by quanti-blue SEAP assay. Type of data set: cell-based. In outline: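 HEK 293 hTLR8 SEAP reporter cells were stimulated with ssRNA (ssRNA-Lyo-40) and incubated with compound for 16 h. Data were normalized as (raw − untreated)/(ligand + solvent − untreated), with ligand + solvent set as 100%. Mean ± s.d., n = 3 independent experiments.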

The test system of another data set is THP-1. Briefly: Inhibition of IFN mediated immune response in human THP1 cells assessed as inhibition of 3p-hpRNA-induced RIG1 signalling pathway at 0.5 to 5 uM incubated for 16 hrs by luciferase assay. In kind it is functional, cell-based. The method, boiled down: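 THP1-Dual monocytes carrying Lucia luciferase and SEAP reporters were stimulated with 3p-hpRNA (RIG-I agonist) or Y-form dsDNA G3-YSD (cGAS agonist), with or without compound. Secreted Lucia luciferase luminescence was measured as the type I IFN read-out. Mean ± s.d., n = 3 independent experiments.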

The target of data set [2] is T2, Toll-like receptor 8 (Homo sapiens). Put plainly: Inhibition of human TLR8 expressed in HEK293 cells assessed as reduction in TNFalpha production incubated for 24 hrs by ELISA. In kind it is cell-based. On the technique in general: ELISA stands for enzyme-linked immunosorbent assay.

The source made the active and inactive calls. The calls are words filed in the database; no cut-off is given here.

Broadly, the IC50 is the point on the concentration scale where inhibition reaches its midpoint. Consider `O=C(Nc1ccc(Oc2cc(C(F)(F)F)cc(C(F)(F)F)c2)cc1)c1c(F)cccc1I`, for which the IC50 at Toll-like receptor 7 was above 50 µM. In addition, the Activity entry with RAW264.7 was “Non-Toxic”. The inhibition entry (in data set [1]; in the data set on THP-1) was “inactive” in each case. Besides, in data set [2], the inhibition entry was “Active”.
Turning to `O=[N+]([O-])c1c(I)cccc1Oc1ccc(-c2nnco2)cc1`, the IC50 at Toll-like receptor 7 was above 20 µM. Also, the Activity entry in the data set with RAW264.7 is recorded as “Non-Toxic”. Also, the inhibition entry in data set [1] and in data set [2] was “Active” each time. For the same molecule, the inhibition entry in the data set on THP-1 is “inactive”.
For the molecule `O=C(Nc1ccc(Oc2cc(C(F)(F)F)cc(C(F)(F)F)c2)cc1)c1c(F)cccc1Cl`, the IC50 at Toll-like receptor 7 is 2.88 µM.
Take `O=C(Nc1ccc(Oc2cncc(C(F)(F)F)c2)cc1)c1c(F)cccc1Cl`: in the data set with RAW264.7, the Activity entry is recorded as “Non-Toxic”. Besides, the inhibition entry (in data set [1]; in the data set with THP-1) was “inactive” each time. Moreover, the inhibition result in data set [2] is “Active”.
